Measured values: the EternaBench riboswitch data

System: MS2 coat protein
Assay: apparent Kd, MS2 coat protein; higher = weaker binding; RNA-MaP array; FMN 200 µM where present
Method in brief: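 Stalled E. coli RNA polymerase transcribed the designs on Illumina sequencing-chip clusters. SNAP-549-labelled MS2 coat protein was titrated from 0.7 or 1.5 nM, doubling to 3 µM, without and then with constant ligand, in 100 mM Tris-HCl pH 7.5, 80 mM KCl, 4 mM MgCl2, BSA, DTT, yeast tRNA and Tween-20. Per-cluster binding curves were fitted to green signal normalised to red-channel RNA signal and control-cluster median Fmax. The apparent Kd is the median of the filtered fits.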

[1] = designed as: OFF switch for flavin mononucleotide, no ligand
[2] = ligand present: flavin mononucleotide, designed as: OFF switch for flavin mononucleotide
[3] = designed as: ON switch for flavin mononucleotide, no ligand
[4] = ligand present: flavin mononucleotide, designed as: ON switch for flavin mononucleotide

| Sequence | apparent Kd [1] | apparent Kd [2] | apparent Kd [3] | apparent Kd [4] |
| --- | --- | --- | --- | --- |
| AAUUUACAGCUAGGAUAUACAUGAGGAUCACCCAUGUAAUGAUCGGAUCUUAUGAUCGUAUCAGUGUAGAAGGAGCAAAUAAGA | 12.3 nM | 21.3 nM |  |  |
| UCGGCGCGAGGAUAUGCGGUUCCUGCUUCGGGCCGGAGCGUACAUGAGGAUCACCCAUGUAGAAGGCGCGCCGC | 14.2 nM | 14.6 nM |  |  |
| AGCAGACGAGGAUAUAGAUGGAAUGACAUGAGGAUCACCCAUGUGAUCGAUCUAUUGGGUUUAGAAGGUGUCUGCU | 15.2 nM | 15.4 nM |  |  |
| UUUGAUGUUGAGGAUAUGCUUUUUUUUAUUAUAGCAGAAGGCGAUACAUGAGGAUCACCCAUGUUCAUGGCUUU | 12.8 nM | 15.5 nM |  |  |
| GUAAAUGGUAUGGCUUCGACCACACAGGAUAUGAAAAUGUACAUGAGGAUCACCCAUGUUCUGAAUCAGAAGGGUGAUGGACGG |  |  | 20.7 nM | 6.74 nM |
| GUCAGCGCGUGAGGAUAUACAACACUGCUUCGGCAGUGUAUUAAGAUCACAUGAGGAUCACCCAUGUAGAAGGCACGAGCUGAU | 14 nM | 263 nM |  |  |
| UGGUACUAGGAAGGAUAUGGGAAGAUACAUGAGGAUCACCCAUGUUUAAGAAUGCCGAGAGGCAACUAGAAGGCCCUAGUACCU |  |  | 596 nM | 135 nM |
| AGCAAGAGAGGAUAUACAUAGGAAAAAAAAGUCUGAUCCCUACAUGAGGAUCACCCAUGUAGAAGGCUCUGGCA | 69.5 nM | 24.7 nM |  |  |
| CAGUUCUGAGGAUAUCCACCCUCGUACAUGAGGAUCACCCAUGUUUCCCUCUGGGCUUUCGGAGAAGGCAGGUAUC | 51.4 nM | 50.4 nM |  |  |
| UUUUUACUUGCAGGAUAUGGAGACAUGAGGAUCACCCAUGUAUGAUAAGCUAAAUUAUGCUGUGGCCAGAAGGGUAUUAUUCUU |  |  | 63.2 nM | 57.4 nM |
| UUCAUGUGAGGAUAUAGUACUCCUUCUAUUAUUUUUGAGUAUUAGAAGGCACAUGAGGAUCACCCAUGUAGUAC | 28.1 nM | 46.9 nM |  |  |
| ACGUGUUAUACAGGAUAUGUUUAGGUACAAUCAUCCAGAUAUUAAUUUAUAACAGAAGGGUAAACAUGAGGAUCACCCAUGUCA | 18.4 nM | 15.1 nM |  |  |
| CAGGUAGACUGAGGAUAUACAUUAAACAGCUAGUCUAUCUAGCUGCUCACAUGAGGAUCACCCAUGUAGAAGGCAGUCUGCCUG | 26.1 nM | 75 nM |  |  |
| GCCAUCGCAUGAGGAUAUGCUCGGGUUUCCCGAGCAGAAGGCAUGUAAUAAAACAUGAGGAUCACCCAUGUAGUUAAGAUGGCA |  |  | 8.29 nM | 5.36 nM |
| AAGAGUAGAGGAUAUAUAUGAAAAGAGUCGAAAGACUCAAAACAUGAGGAUCACCCAUGUAGAAGGCUACUCAA | 17.8 nM | 21.1 nM |  |  |
| CGCGGACAAGAGAAGGCCAGACCUCGGAACUUGAGGCACCGCUAGGCAUGGAGGAUAUCUUGACAUGAGGAUCACCCAUGUACA |  |  | 86.3 nM | 18.1 nM |
| AGCGCCAUCGUGAGAUGGCGUAUUACAUGAGGAUCACCCAUGUAGGAUAUCGAUUGCUUUGCAGUCGAGAAGGACAUGUUCUUG | 51.5 nM | 91.7 nM |  |  |
| UUUUAGAUCCGAGGAUAUACAAUCCGGAAACGGUACAUGAGGAUCACCCAUGUAGAAGGCGGAUCUACAGGUACUAAAGUAUUU | 10 nM | 8.84 nM |  |  |
| AAAUGCAAUCAAGGAUAUGUAUUAAAGAUAUGAAAACAUGAGGAUCACCCAUGUAUAUGGUGGGAACAGAAGGUGAAUAAGUAA | 223 nM | 200 nM |  |  |
| CACAAGAAAGUCGAAGGUUGAAGUAGAAGGUUUAUAACAUGACAUGAGGAUCACCCAUGUGCCAAGAAGGAUAUGCUUUAAUCG | 11.4 nM | 9.43 nM |  |  |
| CCUCCACAUGAGGAUCACCCAUGUCAGGAUAUCGUGUGUGCUUUUUCGGUCUUUCGUGCGAGAAGGGACGUCUG | 27.6 nM | 26.7 nM |  |  |
| GUAUGGAGUACAGGAUAUGUUAGUUUUAAGUGUAUUGGUUAUUACUUAAUUACAGAAGGGUAUUACAUGAGGAUCACCCAUGUA |  |  | 13.6 nM | 10.6 nM |
| GAAGCAUGCAAUAACAUGAGGAUCACCCAUGUGAAAACACGUGAGGAUAUUGAUCUGAAGAAGAUCGAGAAGGCACCGUGCUAA |  |  | 13.4 nM | 9.92 nM |
| GUAGCAUACCGAGGAUAUUCAUACAGGAAACAGACAUGAGGAUCACCCAUGUGGCGAAAGCCUUGGGAGAAGGCGGAAUGCUAC |  |  | 146 nM | 22.7 nM |

| Sequence | apparent Kd [1] | apparent Kd [2] | apparent Kd [3] | apparent Kd [4] |
| --- | --- | --- | --- | --- |
| AUUUUGUCAGGAUAUGAGUAGUAGGACGAAAGUGUUAUUAUUUAGAAGGGACAUGAGGAUCACCCAUGUUCCUC | 12.7 nM | 16.2 nM |  |  |
| AAAACGUGAGGAUAUGCACCCACCAAGGUUUUUCGGGUACGACAUGAGGAUCACCCAUGUAGAAGGCACGCAAA | 27.6 nM | 21.2 nM |  |  |
| AGCUACGUUUCGUAGCAGUGUCAUCGAGAAGGCUCAAAUACAUGAGGAUCACCCAUGUUAACAUGGGAGGAUAUCGAUGAUACA |  |  | 63.6 nM | 7.86 nM |
| ACAAGAUCAGGAUAUACAUGAGGAUCACCCAUGUAUUUCAAAAAAAAACUUUCUUUAUGUAGAAGGGAUCUUGU | 14.7 nM | 13.5 nM |  |  |
| CCGCAAAUGGAGGAUAUCGUAUCGGAUACGAUACGAGAAGGCUAAACAUGAGGAUCACCCAUGUGUCCUAGCGG | 14 nM | 15.5 nM |  |  |
| GUAAAGUGAGGAUAUGGUGAGUAGUGCCUGAGCGCUGCUCACCAGAAGGCACAUGAGGAUCACCCAUGUAUAGC | 14.7 nM | 27.1 nM |  |  |
| AAAGAGUCAGGAUAUUCGUAUAGAGUAGCGCGACUCUAUACGAAGAAGGGACAUGAGGAUCACCCAUGUAAAAA | 28.1 nM | 45.6 nM |  |  |
| CUUUUGUGAGGAUAUCAGUAGUAAAUAAUUAAAAUUACUACUGAGAAGGCACAUGAGGAUCACCCAUGUUCCUC | 42.2 nM | 284 nM |  |  |
| UGGUACUAGGGAGGAUAUUGGAAGAUACAUGAGGAUCACCCAUGUUUAAGAAUGCCGAGAGGCAACUAGAAGGCCCUAGUACCU |  |  | 8.37 nM | 5.09 nM |
| GCUCGAUGCGCUGAGCACAUGAGGAUCACCCAUGUAAAUGGUCAGGAUAUUUACGUGCUUUAUGUAGAGAAGGGACUAUCGAGC |  |  | 630 nM | 59.4 nM |
| UUUAUAUUCAGAGGAUAUUGAUGUUGUAUUUUACAAGAAGGCUGUUUGUUUUGUAAUGUUAUUAUACAUGAGGAUCACCCAUGU |  |  | 20.6 nM | 17.3 nM |
| UUGGACAUCGUAGGAUAUGUAGGAUAUUCCUACAUGAGGAUCACCCAUGUUGACAUGGAAGAAGGACAGAAGGACGAUGUCCAU |  |  | 207 nM | 4.12 nM |
| GUCAGCUCGCGAGGAUAUACAACACUGCUUCGGCAGUGUAUUAAGAUCACAUGAGGAUCACCCAUGUAGAAGGCACGAGCUGAU | 10.4 nM | 145 nM |  |  |
| GUCCUACAUGAGGAUCACCCAUGUCAGGAUAUGUAGCGUCCGGGCCAUAAGGCUCGGAGCAGAAGGGACAGGUG | 13.8 nM | 18.2 nM |  |  |
| AGUGUCAUCCAGAAGGAGAUGGACAUGAGGAUCACCCAUGUUCCAUGAUCUAGGAUAUGGAUGAUACAGCUACGUUUCGUAGCA |  |  | 4.61 nM | 4.73 nM |
| AUAUCACAUGAGGAUCACCCAUGUCAGGAUAUGAUACUAUGUACUUCGGUACAUAGUAUCAGAAGGGAUAUGAA | 41.5 nM | 69.9 nM |  |  |
| UAUUAGUAAGGAUAUCCUUGCAUGGACGAAAGUCCAUGCAAGGAGAAGGUACAUGAGGAUCACCCAUGUUCAUU | 17.2 nM | 17.9 nM |  |  |
| GAAAAGGUAGGAUAUACGAAAAAAAAGGGUAGAAAAAAUACACAUGAGGAUCACCCAUGUAGAAGGACCAAAAG | 31.5 nM | 130 nM |  |  |
| AGCUGUGGCCGAGGAUAUCUGAAAACUCAAACCGAAAUAUAAUCGGACAUGAGGAUCACCCAUGUAGAGAAGGCGGUCUCAGCA | 53 nM | 117 nM |  |  |
| UAUAUUUUUAUAGGAUAUGGAUAUGAUGCAUAUCCAGAAGGGUGAAUAUAAUAUUUUCUGUACAUGAGGAUCACCCAUGUUUAU |  |  | 235 nM | 72.2 nM |
| AAUAAACAUGAGGAUCACCCAUGUGAGGAUAUGGUAUUAUUUGGACAGUUAUGAUAUACCAGAAGGCACAAAUA | 28 nM | 46.8 nM |  |  |
| GCGUUCUUGUAGAAGGUACAUACGACAUCUUAUAAACGCUUGACACAUGAGGAUCACCCAUGUUGUAAGGAUAUACAUGAACGC |  |  | 6.82 nM | 7.03 nM |
| GCAGAAGUAGUGAGGAUAUGCUCUACCUCGGUAGAGCAGAAGGCACAUGAGGAUCACCCAUGUGAUUCUUCUGC | 26.9 nM | 158 nM |  |  |
| UGGUACAUGGGAGGAUAUGGGUUGAUAACAUGAGGAUCACCCAUGUUAAAUAUGCCUAGUGGCAACUAGAAGGCCCAUGUACCU |  |  | 317 nM | 51 nM |
